Screening data (PubChem BioAssay)
proCasp7 act: activates human procaspase-7, counter-screen for procaspase-3 activators; activation, % at 8.5 µM; 330,000 compounds, 0.093% hits; P55210; recombinant procaspase-7, Ac-DEVD-pNA absorbance 405 nm; D23A/D198A/D206A triple mutant, cannot self-cleave; scale: DMSO 0, 5 µM enzyme 100;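 active = percent activation above the screen-wide mean plus 3 SD, cut at about 25% in these data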
Target sequence (P55210 whole entry D23A/D198A/D206A): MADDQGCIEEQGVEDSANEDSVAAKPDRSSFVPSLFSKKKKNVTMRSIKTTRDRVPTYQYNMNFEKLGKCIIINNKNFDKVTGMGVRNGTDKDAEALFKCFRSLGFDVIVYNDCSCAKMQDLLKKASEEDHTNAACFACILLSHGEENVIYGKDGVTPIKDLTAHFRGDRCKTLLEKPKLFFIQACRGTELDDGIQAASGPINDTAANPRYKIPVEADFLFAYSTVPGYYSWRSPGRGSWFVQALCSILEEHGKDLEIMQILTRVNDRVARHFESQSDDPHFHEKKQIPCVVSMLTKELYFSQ
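Replicates: singlicate. Assay system: Procaspase-7 triple mutant (PC-7 D3A). Signal: 405 nm absorbance of p-nitroaniline. Times: 1 h preincubation, 2 h reaction. Buffer or medium: Zinc-free HEPES pH 7.4 with 300 mM NaCl, 0.01% Triton X-100. Also added: DEVD-pNA substrate. Benchmarks: DMSO wells as 0%, DMSO with 5 µM added PC-7 as 100%.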
PKA-R1A activ: activates the PKA-R1A holoenzyme complex; PKA-R1A dissociation, Cy5-IP20 fluorescence polarization; scaled: DMSO 0%, 113 µM cGMP 100%; activation, % at 11.4 µM; 340,000 compounds, 0.083% hits;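 active = percent activation above the mean of all tested compounds plus 3 SD, cut at about 19% in these data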;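 note: higher means more PKAc released from R1A so a rise in polarization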
PKA-R2B activ: activators of human PKA-R2B complex | P22694+P31323 | PKA-R2B holoenzyme dissociation, Cy5-IP20 fluorescence polarization; R2B truncated from residue 108, S112A mutant; 0% DMSO only, 100% 113 µM cGMP | activation, % at 11.4 µM | 340,000 compounds, 0.079% hits;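 active = activation above a cutoff set at the mean over all compounds plus 3 SD, cut at about 18% in these data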;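 note: higher means more holoenzyme dissociation and a rise in polarization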
proCasp3 act: procaspase-3 (human) activation; P42574; recombinant procaspase-3 D3A, Ac-DEVD-pNA absorbance 405 nm; activation, % at 8.5 µM; 330,000 compounds, 0.11% hits;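 active = activation above the mean of all tested compounds plus 3 SD, cut at about 21% in these data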;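 note: 0% = DMSO alone and 100% = DMSO wells spiked with extra 5 µM PC-3 D3A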
Target sequence (P42574 whole entry D9A/D28A/D175A): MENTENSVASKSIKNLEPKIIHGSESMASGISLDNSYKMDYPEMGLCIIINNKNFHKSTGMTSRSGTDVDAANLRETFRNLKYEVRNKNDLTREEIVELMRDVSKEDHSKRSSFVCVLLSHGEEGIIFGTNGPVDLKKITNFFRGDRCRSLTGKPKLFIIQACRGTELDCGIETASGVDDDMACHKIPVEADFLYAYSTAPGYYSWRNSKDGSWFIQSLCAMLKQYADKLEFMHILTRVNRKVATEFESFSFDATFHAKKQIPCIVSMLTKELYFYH
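assay system = Procaspase-3 D3A mutant | signal = absorbance at 405 nm, 0 and 120 min | times = 1 h preincubation plus 2 h reaction at 25 °C | repeats = single replicate | read-out = % activation between DMSO and enzyme-spiked controls | medium = Zinc-free HEPES saline buffer with Triton X-100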
R2B FP artifact: FP assay interference, PKA-R2B counter-screen; AID 504796; FP artifact counterscreen, fluorescence polarization; shares compounds with PKA-R2B activ; activation, % at 11.4 µM; 270 compounds, 6% hits; in the data active = activation above about 20%;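 note: Cy5 labelled IP20 peptide probe with compound but no PKA protein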
PKA-R2B act conf: confirmation of human PKA-R2B complex activators | shares compounds with PKA-R2B activ | fluorescence polarization, activation | activation, % at 11.4 µM | 270 compounds, 9% hits; in the data active = activation above about 19%
* marks the source's active call; other numbers are inactive results; x = no result given. Shown are actives, neighbours in structure and some others; about 0.29% of the full set was active somewhere.

SMILES	proCasp7 act	PKA-R1A activ	PKA-R2B activ	proCasp3 act	R2B FP artifact	PKA-R2B act conf
Cc1cccc(NC(NC(=O)c2cccnc2)C(Cl)(Cl)Cl)c1 (stereo not given)	-1	-14	4	3	x	x
Cc1c(Cc2ccccc2)sc(/N=C/c2ccc3ccccc3c2)c1C(N)=O	-11	-12	-9	-5	x	x
O=C1CS(=O)(=O)N(Cc2ccccc2F)c2ccc(Br)cc21	3	2	1	2	x	x
O=C(COc1ccc(-n2cnnn2)cc1)Nc1ccc(Br)cc1F	3	9	-2	9	x	x
Cc1cccc(C)c1N1CCN(c2nc(N(C)C)oc(=O)c2C#N)CC1	3	2	20*	10	2	5
COc1cc2cc(CN(Cc3ccc4c(c3)OCO4)C(=O)c3ccco3)c(=O)[nH]c2cc1OC	2	-3	21*	-2	5	2
CCn1c(SCC(=O)NCCc2ccc(Cl)cc2)nnc1-c1cccs1	4	-5	19*	6	0	1
Cn1cccc1C(=O)OCC(=O)NCCCc1ccccc1	7	-9	-6	2	x	x
Cc1ccc(CNC(=O)Cn2nnc(C(=O)Nc3ccc(Br)cc3)c2N)cc1	9	-8	-11	16	x	x
Cc1ccc(S(=O)(=O)N2C[C@H]3[C@H]4C(=O)N(c5ccccc5)C(=O)[C@H]4C[C@H](OC(=O)NCC4CCCCC4)[C@@]3(O)C2)cc1	x	-5	-6	x	x	x
O=S1(=O)CCOC(CO)CN1Cc1ccc(Cl)c(Cl)c1 (stereo not given)	3	3	10	-2	-3	-1
Cc1ccc(C(=O)N2CCN(c3ccc(C(F)(F)F)cn3)CC2)cc1	11	7	20*	8	-1	0
CCOC(=O)N1CCN(Cc2nc3c(c(=O)n(C)c(=O)n3C)n2Cc2ccc(F)cc2)CC1	3	-6	19*	6	4	4
Cc1ccccc1NC(=O)CCS(=O)(=O)c1ccc(Br)s1	0	6	19*	-5	-1	0
O=C(N/C(=C\c1ccc([N+](=O)[O-])cc1)C(=O)N1CCOCC1)c1ccccc1	2	-10	-1	9	x	x
C=CCn1c2ccccc2c(=O)c2cc(C#CC[C@@H](C)O)ccc21	-10	-2	5	-4	x	x
N#Cc1cc([N+](=O)[O-])ccc1NC(=O)COC(=O)C1CCC(=O)N1 (stereo not given)	3	-5	20*	3	1	1
O=C(NCc1ccco1)c1sc(=S)n2c1[nH]c(=O)c1ccccc12	-3	-22	2	-2	x	x
Clc1ccc(C2=NN(c3ccccc3)C(c3ccco3)C2)cc1 (stereo not given)	-25	-11	-3	-18	x	x
O=C(CCS(=O)(=O)c1ccc(F)cc1)Nc1nnc(-c2ccc(F)cc2)o1	13	-7	19*	-14	-2	1
Cc1cccc(Cc2nnc(NC(=O)c3cccc(S(=O)(=O)N4CCOCC4)c3)s2)c1	0	-9	-10	3	x	x
Cc1c(Cl)c(C(=O)NC2C3CC4CC(C3)CC2C4)nn1C (stereo not given)	8	1	20*	-1	3	1
CCC(=O)Nc1ccccc1N1CCN(c2ccc(F)cc2)CC1	3	-3	19*	5	2	3
CCN(CC)c1ccc(/C=N/NC(=O)c2cccc(S(=O)(=O)Nc3ccccc3OC)c2)cc1	-12	-12	-6	-7	x	x
Cc1ccc(CCNC(=O)C2CCC(=O)N(Cc3cccc(F)c3)C2)cc1 (stereo not given)	10	3	15	-5	x	x
SMILES	proCasp7 act	PKA-R1A activ	PKA-R2B activ	proCasp3 act	R2B FP artifact	PKA-R2B act conf
Nc1nnc(Cc2cccc(Br)c2)s1	-3	7	20*	5	1	-4
COc1cccc(CC(NC(C)=O)C(=O)NC2CCN(C(=O)C3CCCCC3)CC2)c1OC (stereo not given)	x	-1	-2	x	x	x
Cc1cccc(C)c1NC(=O)C(NC=O)c1ccc(N(C)C)cc1 (stereo not given)	-5	9	20*	6	-4	-1
Clc1cccc(N/N=C/c2ccc(N3CCOCC3)s2)c1	-8	7	21*	1	6	-1
COc1cccc(CC(NC(C)=O)C(=O)NC2CCN(C(=O)c3ccncc3)CC2)c1OC (stereo not given)	x	-5	19*	x	6	2
COc1ccc2[nH]c(=O)c(CN(C(C)=O)c3ccc(C)cc3C)cc2c1	-7	-13	-4	0	x	x
CC(C)Oc1ccc(S(=O)(=O)N2CCCCC2)cc1NC(=O)CC1OC(=O)c2ccccc21 (stereo not given)	2	-3	20*	0	-3	0
O=C(CC(=O)N/N=C/c1c(F)cccc1Cl)NCCc1ccccc1	1	-2	1	8	x	x
Oc1ccccc1OCC(O)c1ccccc1 (stereo not given)	-3	-10	19*	-8	5	3
CCN1CCN(c2ccc(S(=O)(=O)N3CCOCC3)cc2NC(=O)c2ccc(F)cc2Cl)CC1	18	-1	19*	-1	2	0
CCC(=O)N(Cc1cc2cc(OC)ccc2[nH]c1=O)c1ccc(C)cc1C	6	-6	21*	2	-3	-2
Cc1occc1C(=O)N/N=C/c1ccc(Cl)c([N+](=O)[O-])c1	3	2	-3	4	x	x
Cc1ccccc1NS(=O)(=O)c1cc(S(C)(=O)=O)ccc1C	6	0	19*	1	3	3
C=CCNc1nc2c(c(=O)[nH]c(=O)n2C)n1Cc1cccc(C)c1	x	10	22*	x	2	5
Cc1ccc(S(=O)(=O)NNC(=O)C2CC=CCC2C(=O)O)cc1 (stereo not given)	-2	4	21*	-7	3	1
Cn1ncc(Br)c1C(=O)NC1C2CC3CC(C2)CC1C3 (stereo not given)	-4	2	-9	2	x	x
Cc1ccsc1CNC12CC3CC(CC(C3)C1)C2	5	-13	21*	-3	2	4
Fc1ccccc1CSc1nnc2ccc(-c3ccncc3)nn12	1	2	19*	-2	2	4
COc1ccccc1N1CCN(C(=O)c2cc3c(s2)-c2ccccc2OC3)CC1	6	0	3	4	x	x
CC1C(=O)Nc2ccccc2N1C(=O)c1ccccc1 (stereo not given)	-9	-5	20*	-5	6	1
CC(C)OC(=O)CC(=O)CSc1nc2c(cc1C#N)CCCC2	10	10	-10	4	x	x
CCOC(=O)C1CCN(C(=O)c2cc(COc3ccc(F)cc3F)on2)CC1	1	11	20*	-4	3	6
Cc1cc(/C=C(\C#N)C(=O)O)c(C)n1CCC(C)C	-1	3	-5	-8	x	x
